From PMC12215001 (Scientific Reports, 2025) come the findings set out here.

For test [1], the system named is N/P(14) cells. Put plainly: Western blot analysis. It counts as cell-based. Put shortly: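 N/P(14) cells were treated two ways: a concentration series for 24–48 h, or 10 µM for 6–48 h. Lysis was in SDS buffer, followed by SDS-PAGE and PVDF blotting. Probes: caspases, PARP, a CK2 substrate consensus (pS/pT)DXE antibody, and phospho-Akt (S129)/Akt and phospho-XRCC1. Bands were normalized to GAPDH as fold of control. Mean±S.D., n = 3, one-way ANOVA with Dunnett.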

Test [2] has as its system N/P(14) cells (cisplatin-resistant subline of NTUB1). Put plainly: SRB assay, cell growth inhibition. The format is cell-based. In outline: (§1)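 Cell lines: NTUB1 and N/P(14) in RPMI 1640, J82 in EMEM, and J82R (J82 adapted stepwise to 10 µM cisplatin); all in 10% FBS at 37 °C, 5% CO2, passage <10, mycoplasma-tested. SV-HUC-1 was grown in F12K. Cells were treated 48 h in 96-well plates, then TCA-fixed (10%) and stained with 0.4% SRB. After 1% acetic acid washes, dye was dissolved in 10 mM Tris base and read at 515 nm. GI50 = concentration giving 50% growth inhibition.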
A general note: Sulforhodamine B stains cellular protein and so reports cell mass.

The subject of test [3] is J82R cells (cisplatin-resistant subline of J82). Description: SRB assay, cell growth inhibition. As to conditions: 48 h. The format is cell-based. Put shortly:
as §1

The test system of test [4] is SV-HUC-1 cells (normal uroepithelial). Put plainly: SRB assay, cell growth inhibition. The conditions noted are these: SV-HUC1, 48 h. The format is cell-based. Put shortly: as §1
A further test concerns the target CK2α (Homo sapiens, UniProt P68400). Description: In vitro CK2α kinase activity assay. The format is biochemical. As to conditions: 10-dose, threefold serial dilution starting at 100 µM, 10 µM ATP.
The subject of test [5] is N/P(14) cells. Put plainly: SRB assay, combination index. The format is cell-based. As to conditions: 48 h, CI below one indicates synergism. In outline:
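N/P(14) cells got doxorubicin or mitomycin C, with or without test compound, for 48 h. Growth was measured by SRB staining: TCA fixation, 1% acetic acid wash, Tris solubilization, absorbance at 515 nm. Combination index was computed from the combined dose–effect data; CI < 1 taken as synergism.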

Test [6] concerns N/P(14) cells. Put plainly: Cell cycle analysis, propidium iodide staining and flow cytometry. It counts as cell-based. As to conditions: 24-48 h, time- and concentration-dependent.
The subject of test [7] is N/P(14) cells. Description: RT-qPCR and Western blot of base excision repair genes. As to conditions: 5 µM, 24 h (RT-qPCR). It counts as cell-based. Put shortly:
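For mRNA, cells got 5 µM test compound for 24 h. RNA was taken by TRIzol with 1-bromo-3-chloropropane phase separation and isopropanol precipitation, reverse-transcribed, then run by green-dye qPCR with gene-specific primers (n = 3, unpaired two-tailed t-test). Protein levels were read by western blot, with band densities normalized to GAPDH.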
In general terms: Real-time PCR tracks product formation cycle by cycle.

A further test concerns J82R cells. Description: Western blot analysis. It counts as cell-based. As to conditions: 24-48 h. Put shortly: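 J82R cells got the indicated test compound concentrations for 24–48 h. Proteins were extracted in SDS lysis buffer, run on SDS-PAGE, transferred to PVDF, and probed for caspase-3, -8, -9 and PARP. Band densities were normalized to GAPDH and expressed as fold of untreated control. Mean±S.D., n = 3–4, one-way ANOVA with Dunnett's test.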
Background: In western blotting, separated proteins are transferred to a membrane and probed.

A further test has as its system NTUB1 cells. Description: SRB assay, cell growth inhibition. The format is cell-based. The conditions noted are these: 48 h. Put shortly: as §1
A further test deals with J82 cells. Description: SRB assay, cell growth inhibition. As to conditions: 48 h. It counts as cell-based. In outline:
as §1

CK2α, sequence (P68400 whole entry): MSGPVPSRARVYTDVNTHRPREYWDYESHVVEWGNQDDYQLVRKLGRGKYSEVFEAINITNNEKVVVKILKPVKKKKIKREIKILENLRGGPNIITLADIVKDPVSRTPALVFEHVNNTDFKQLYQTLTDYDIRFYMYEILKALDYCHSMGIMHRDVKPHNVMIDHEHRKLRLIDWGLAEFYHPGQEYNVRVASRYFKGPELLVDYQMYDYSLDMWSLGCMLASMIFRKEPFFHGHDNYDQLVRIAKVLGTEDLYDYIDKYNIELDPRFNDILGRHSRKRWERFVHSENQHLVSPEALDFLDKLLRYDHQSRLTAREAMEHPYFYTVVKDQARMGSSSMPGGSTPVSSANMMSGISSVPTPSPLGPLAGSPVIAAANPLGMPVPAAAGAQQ

`O=C(O)c1ccc2c(c1)nc(Nc1cccc(Cl)c1)c1ccncc12` [CX-4945, reference compound]: the PARP cleavage result in the test with N/P(14) cells [1] (24 h) is reported as “increased”. Besides, the “phosphorylation of the downstream targets Akt and XRCC1” value with N/P(14) cells [1] (24 h, concentration-dependent) is given as “decreased”.

Turning to `O=c1cc(-c2ccc(Oc3c(O)cc4oc(-c5ccc(O)cc5)cc(=O)c4c3O)cc2)oc2cc(O)cc(O)c12` [Hinokiflavone], the GI50 in test [2] (NTUB1, 48 h) amounted to 1.48 µM; in test [3] it was 0.98 µM; in test [4] it was 4.09 µM. The CK2α kinase activity entry at CK2α is listed as “inhibited CK2α activity in a concentration-dependent manner”. For the same molecule, the “combination index (CI)” value in the test on N/P(14) cells [5] (HNK with doxorubicin) and in the test on N/P(14) cells [5] (HNK with mitomycin C) was “below 1” in each case. Also, the “cleavage of caspase-3, caspase-8, caspase-9, and PARP” value in the test with N/P(14) cells [1] (24-48 h) and in the test on J82R cells was “enhanced” throughout. The “phosphorylation of the CK2 substrate consensus sequence ((pS/pT)DXE)” value in the test on N/P(14) cells [1] (24 h and 48 h, concentration-dependent) was “suppressed”. Besides, in the test with N/P(14) cells [6], the “accumulation of cells in the sub-G1 phase” value is given as “significantly increased”. In addition, the “mRNA and protein levels of MUTYH, OGG1, and XRCC1” value in the test with N/P(14) cells [7] was “reduced”.

Regarding `N.N.[Cl][Pt][Cl]` [cisplatin, reference compound], the 50% growth inhibitory concentration (GI50) in the test on NTUB1 cells came to 7.89 µM; in test [2] (N/P(14) cells, 48 h, SRB assay) it was 47.4 µM; in the test with J82 cells, 2.58 µM; in [3] (J82R cells, SRB assay), 9.47 µM.

Usually GI50 stands for the concentration at which growth is held to half of that of the control. The low end stands for more potent growth inhibition, the high end for less potent growth inhibition.
